DENV2 CPE: DENV2-induced cell death inhibition; DENV2-infected cells, cytopathic effect rescue, plate reader; CPE inhibition, % at 9.99 µM; 350,000 tested, 1.7% active; AID 651640; in the data active = CPE inhibition above about 20%, passing the limit was not always enough; inconclusive = no clear call, values can overlap the other calls; tested in BHK-21 cells;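 also: 0% = median of neutral control wells and 100% = median of positive control wells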
E-sel inducer: E-selectin induction on HUVECs | HUVEC E-selectin immunofluorescence imaging; normalized: neutral wells 0, TNF-alpha wells 100 | activation, % at 7.58 µM | 260,000 tested, 0.37% active;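 active = mean E-selectin-positive cell signal at least 10% of the positive control, reached in at least 60% of replicates, without over 20% cell loss; inconclusive = no rule given, readout overlaps actives, possibly toxicity-flagged; inactive = the rest, including those meeting only one limit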
Target sequence (P16581 whole entry, looked up): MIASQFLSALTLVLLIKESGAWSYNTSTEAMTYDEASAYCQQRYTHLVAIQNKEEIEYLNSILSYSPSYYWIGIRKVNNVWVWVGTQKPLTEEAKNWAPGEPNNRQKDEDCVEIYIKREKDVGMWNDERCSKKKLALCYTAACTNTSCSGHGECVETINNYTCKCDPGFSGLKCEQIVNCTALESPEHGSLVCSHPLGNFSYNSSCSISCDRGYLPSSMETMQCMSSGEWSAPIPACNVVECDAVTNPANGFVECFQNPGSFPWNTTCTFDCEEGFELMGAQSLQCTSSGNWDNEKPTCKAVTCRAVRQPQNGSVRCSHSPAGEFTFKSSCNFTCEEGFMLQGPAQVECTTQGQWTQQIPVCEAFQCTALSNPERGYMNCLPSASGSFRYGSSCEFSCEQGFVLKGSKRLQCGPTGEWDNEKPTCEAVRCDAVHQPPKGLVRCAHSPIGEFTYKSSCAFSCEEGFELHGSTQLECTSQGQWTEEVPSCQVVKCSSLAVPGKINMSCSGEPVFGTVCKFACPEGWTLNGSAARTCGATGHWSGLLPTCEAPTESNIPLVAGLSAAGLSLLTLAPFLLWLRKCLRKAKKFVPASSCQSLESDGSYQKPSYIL
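assay system = HUVEC, human umbilical vein endothelial cells | input = 3,000 HUVEC seeded per well | medium = EGM-2 growth medium on 0.1% gelatin-coated wells | dosing = one compound dose added by pin transfer | signal = immunofluorescence imaging | read-out basis = % PE-positive cells | control set = TNF-alpha, DMSO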
SIRT5 inh: inhibitors of human sirtuin-5 desuccinylase. Q9NXA8. Purified SirT5, succinyl-peptide AMC, trypsin-coupled fluorescence. inhibition, % at 15 µM. 330,000 tested, 1.1% active; in the data active = inhibition above about 15%; inconclusive = no clear call, values can overlap the other calls
* hit, by the source's call; ? = inconclusive; / = no result shown. Hits are enriched below; roughly 2.9% of the tested compounds scored in any of these assays.

SMILES	DENV2 CPE	E-sel inducer	SIRT5 inh
CC(C)(C)NC(=O)COC(=O)CCC(=O)c1ccc(F)cc1	7.5	10.6	0.9
CC(C)NC(=O)Nc1ccc2c(c1)C(=O)N([C@H](C)CO)C[C@H](C)[C@H](CN(C)CC1CC1)OCCCC[C@@H](C)O2	106.6*	1.7	-2.2
C[C@@H]1CN([C@H](C)CO)C(=O)c2cc(NC(=O)Nc3ccc(F)cc3)ccc2O[C@@H](C)CCCCO[C@H]1CN(C)Cc1ccc2c(c1)OCO2	-10.3	-0.2	-3.2
O=C1CNC[C@H]2[C@@H](c3ccc(C4=CCCC4)cc3)[C@H](CO)N12	5.7	-0.1	21.3*
COC1=CC(=O)OC(c2cccc(OC)c2)C1 (centres undefined)	-8.6	0.0	0.4
C[C@@H]1CN([C@H](C)CO)C(=O)Cc2cc(NC(=O)Cn3cnnn3)ccc2O[C@@H]1CN(C)CC1CCCCC1	21.5*	0.0	5.5
O=C(C1CCOCC1)N1CC2(C1)[C@@H](c1ccccc1)[C@H](CO)N2C(=O)CC1CC1	1.0	0.0	0.8
C[C@H](CO)N1C[C@H](C)[C@H](CN(C)C(=O)Nc2ccc(C(F)(F)F)cc2)Oc2ccc(NC(=O)Cn3cnnn3)cc2CC1=O	-5.0	41.5*	-4.7
O=C(C[C@@H]1CC[C@H]2[C@@H](COC[C@H](O)CN2C(=O)Cc2ccccc2)O1)NC1CCC1	13.0	0.0	3.4
C[C@@H]1CN([C@H](C)CO)C(=O)Cc2cc(NC(=O)Nc3ccc(C(F)(F)F)cc3)ccc2O[C@H]1CN(C)Cc1ccc(C(F)(F)F)cc1	6.4	0.1	0.5
Nc1ccc(C#Cc2c(-c3ccsc3)oc3ccc(N4CCOCC4)cc23)cc1	-16.3	-0.1	/
O=C(COC(=O)CC1CC2CCC1C2)NCc1ccccc1 (centres undefined)	-7.7	0.1	35.3*
Cc1noc(C)c1NC(=O)N(C)C[C@H]1OCCCC[C@H](C)Oc2ccc(NC(=O)c3ccncc3)cc2C(=O)N([C@H](C)CO)C[C@@H]1C	0.5	-0.2	-3.3
Cc1ccc(C(=O)C(C)OC(=O)Cc2n[nH]c(=O)c3ccccc23)cc1 (centres undefined)	6.7	/	-3.6
O=C(Cn1cnc2c(nnn2-c2cccc(Cl)c2)c1=O)N1CCOCC1	-3.1	0.0	-6.6
O=C(NC1CCCCCC1)c1cc(S(=O)(=O)N2CCOCC2)ccc1F	4.4	/	1.5
COc1ccc(CNS(=O)(=O)NCc2ccc(C)cc2)cc1OC	11.0	/	1.1
CCOCCn1c(=NC(=O)c2ccc(S(=O)(=O)N3CCOCC3)cc2)sc2cc(S(N)(=O)=O)ccc21	-0.5	-3.5	-1.9
CC[C@]12c3[nH]c4ccc(Cl)cc4c3CCN1C(=O)[C@@H](CC(=O)NCCCN(C)C)C[C@@H]2C(=O)N1CCN(C(=O)C2CC2)CC1	-18.5	0.0	-1.7
Cc1ccc(S(=O)(=O)Nc2ccc3c(c2)C(=O)N([C@H](C)CO)C[C@@H](C)[C@@H](CN(C)CC2CCCCC2)OCCCC[C@H](C)O3)cc1	-14.0	-0.1	17.5*
O=C(CN1CCOCC1)NCC[C@H]1CC[C@H](NC(=O)Cc2ccccn2)[C@H](CO)O1	-1.4	-0.2	7.6
Cc1cc(/C=N/NC(=O)c2cccc(N(C)C)c2)c(C)n1-c1cc(C(=O)O)cc(C(=O)O)c1	2.6	/	20.4*
C[C@@H]1CN([C@@H](C)CO)C(=O)Cc2cc(NC(=O)c3ccncc3)ccc2O[C@@H]1CN(C)S(=O)(=O)c1cn(C)cn1	-7.3	320.9*	5.8
Cc1noc(C)c1NC(=O)N(C)C[C@H]1Oc2c(NC(=O)c3ccc(-c4nccs4)cc3)cccc2C(=O)N([C@H](C)CO)C[C@H]1C	8.6	/	6.3
CC(C)(C)NC(=O)CN(C(=O)C(=O)Nc1ccc2c(c1)OCCO2)C1CC1	-1.1	16.8	0.1
SMILES	DENV2 CPE	E-sel inducer	SIRT5 inh
CO[C@@H]1CN(C)C(=O)c2cc(NC(=O)NC(C)C)ccc2OC[C@@H](C)N(C(=O)CC2CC2)C[C@H]1C	12.5	0.0	0.4
O=C(O)c1ccc2c(c1)C1C=CCC1C(c1ccncc1)N2 (centres undefined)	-1.0	0.4	-2.3
CN(CC(=O)Nc1ncn[nH]1)S(=O)(=O)c1ccc(Br)cc1	1.6	/	-1.5
CCOc1cc(C(=O)OCc2ccc([N+](=O)[O-])cc2)ccc1OCC(=O)N1CCOCC1	3.8	0.7	-1.1
O=C(CCc1nnc2ccc(N3CCCC3)nn12)Nc1ccc(F)cc1F	13.2	6.1	2.0
Cc1ccc(S(=O)(=O)N(C)C[C@H]2Oc3ccc(NC(=O)Cn4cnnn4)cc3CC(=O)N([C@@H](C)CO)C[C@H]2C)cc1	-8.4	-0.1	34.4*
Cc1ccc(S(=O)(=O)Nc2ccc3c(c2)C(=O)N([C@@H](C)CO)C[C@H](C)[C@@H](CN(C)C(=O)Nc2ccc(C(F)(F)F)cc2)OCCCC[C@H](C)O3)cc1	5.3	0.0	16.9*

Screening data (PubChem)
